Reference: ChEMBL document CHEMBL3616436, “Synthesis, cytotoxicity and antimicrobial activity of thiourea derivatives incorporating 3-(trifluoromethyl)phenyl moiety” (Eur J Med Chem, 2015)
In brackets after ≈: the same amount, converted by molar mass.

system: Mycobacterium tuberculosis; assay: Antimycobacterial activity against p-aminosalicylic acid/isonicotinic acid hydrazide/etambutol/rifampicin-resistant Mycobacterium tuberculosis Spec. 210; format: functional
How it was run: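 Classical test-tube successive-dilution method in Youmans' modification of Proskauer and Beck liquid medium with 10% bovine serum. Inoculum came from 14-day cultures. DMSO stock was 10 mg/mL, diluted geometrically in medium. Tubes were incubated at 37 °C. Concentrations tested were 3.1, 6.2, 12.5, 25, 50 and 100 µg/ml. MIC is the minimum concentration inhibiting growth relative to compound-free tubes.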

Row | Structure (SMILES) | MIC [µg/mL]
1 | FC(F)(F)c1cccc(NC(=S)Nc2cccc(Br)c2)c1 | 100 (≈ 267 µM)
2 | FC(F)(F)c1cccc(NC(S)=Nc2ccc(Cl)c(Cl)c2)c1 | 50 (≈ 137 µM)
3 | CSCCCNC(=S)Nc1cccc(C(F)(F)F)c1 | 50 (≈ 162 µM)
4 | N#Cc1ccc(NC(=S)Nc2cccc(C(F)(F)F)c2)cc1 | > 100
5 | NNC(=O)c1ccncc1 [ISONIAZID] | 6.25 (≈ 45.6 µM)
6 | Fc1ccc(NC(=S)Nc2cccc(C(F)(F)F)c2)cc1 | 25 (≈ 79.5 µM)
7 | FC(F)(F)c1cccc(NC(S)=NCc2ccccc2)c1 | 25 (≈ 80.6 µM)
8 | COC(=O)c1ccccc1NC(=S)Nc1cccc(C(F)(F)F)c1 | > 100
9 | O=[N+]([O-])c1ccc(NC(=S)Nc2cccc(C(F)(F)F)c2)cc1 | 50 (≈ 146 µM)
10 | Cc1ccc(NC(=S)Nc2cccc(C(F)(F)F)c2)cc1Cl | > 100
11 | FC(F)(F)c1cccc(NC(=S)NCCc2ccccc2)c1 | 50 (≈ 154 µM)
12 | FC(F)(F)c1cccc(NC(=S)Nc2ccccc2)c1 | 50 (≈ 169 µM)
13 | Fc1cccc(NC(=S)Nc2cccc(C(F)(F)F)c2)c1 | 25 (≈ 79.5 µM)
14 | Fc1ccccc1NC(=S)Nc1cccc(C(F)(F)F)c1 | 100 (≈ 318 µM)
15 | Fc1ccc(NC(=S)Nc2cccc(C(F)(F)F)c2)cc1Cl | 50 (≈ 143 µM)
16 | FC(F)(F)c1cccc(NC(=S)Nc2cccc(Cl)c2)c1 | 100 (≈ 302 µM)
17 | FC(F)(F)c1cccc(NC(=S)Nc2ccc(Cl)cc2)c1 | > 100
18 | CCNC(=S)Nc1cccc(C(F)(F)F)c1 | > 100
19 | O=C(NC(=S)Nc1cccc(C(F)(F)F)c1)c1ccccc1 | > 100
20 | C=C(C)CNC(=S)Nc1cccc(C(F)(F)F)c1 | > 100
21 | COc1cccc(NC(=S)Nc2cccc(C(F)(F)F)c2)c1 | > 100
22 | CCOC(=O)c1ccc(NC(=S)Nc2cccc(C(F)(F)F)c2)cc1 | > 100
23 | CCCCc1ccc(NC(=S)Nc2cccc(C(F)(F)F)c2)c(C)c1 | 50 (≈ 136 µM)
24 | FC(F)(F)c1cccc(NC(=S)NC2CCCCC2)c1 | > 100
25 | FC(F)(F)c1cccc(NC(=S)NCc2ccco2)c1 | > 100
